Here are results for 18 compounds from ChEMBL document CHEMBL1123456, “A novel class of conformationally restricted heterocyclic muscarinic agonists” (J Med Chem, 1986).

The nature of data set [1]: Dissociation constant (pKa). Format: physicochemical. In outline:
(§1)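 pKa values measured in water at 25 °C by a previously published method.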

The target in data set [2] is Muscarinic acetylcholine receptor. As to the kind of experiment: Inhibition of binding of radioactive N-propylbenzilycholine mustard ([3H]-PrBCM) to rat brain membranes. Type of data set: cell membranes, Membrane.
For data set [3] the target is unchanged. In words: In vitro antagonistic activity against peripheral Muscarinic acetylcholine receptor in guinea pig ileum as inhibition of acetylcholine induced muscle contraction. Format: functional, tissue-based. In outline:
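Guinea pigs were killed by a blow to the head and exsanguinated. A 30 mm ileum segment was held isotonically in Tyrode solution at 37 °C in an organ bath. IC50 was obtained by log probit analysis.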

Data set [4] is described as follows: pKa value is determined. Format: physicochemical. In outline:
as §1

Usually pKa stands for the pH at which an ionisable group is half protonated. Higher therefore signals a weaker acid or stronger base. The compound `COC(=O)C1=CCCN(C)C1` [ARECOLINE] had a pKa in data set [1] of 7.8.
The term IC50 denotes the concentration at which inhibition is half-maximal. `CC#CCOc1noc2c1CNCC2.Cl` showed a pKa in data set [1] of 7.6. Also, the IC50 in data set [2] came to 5.2 µM.
As for `C/C=C/COc1noc2c1CNCC2.Cl`, the pKa in data set [1] worked out at 7.7. Moreover, the concentration for half-maximal inhibition (IC50) is 14 µM in data set [2] and above 50 µM in data set [3].
In turn, `COc1noc2c1CN(C)CC2.Cl` registered a pKa in data set [1] of 6.6. Besides, in data set [2], the IC50 amounted to 27 µM.
On the same counts, the results for `C=CCOc1noc2c1CNCC2.Cl` are 7.5 and 9.6 µM.
Compound `CCCOc1noc2c1CNCC2.Cl` displayed a pKa in data set [1] of 7.6. Also, the values for the IC50 in data set [2] and in data set [3] were 10 µM and 35 µM, respectively.
Turning to `COC(=O)C1=CCCNC1` [NORARECOLINE], in data set [1], the pKa was 8.7. Besides, the half-maximal inhibitory concentration (IC50) in data set [2] stood at 30 µM.
In the case of `Cl.c1ccc(COc2noc3c2CNCC3)cc1`, the pKa in data set [1] worked out at 7.5. Besides, the IC50 in data set [2] is 32 µM; in data set [3], 48 µM.
As for `CCCCOc1noc2c1CNCC2.Cl`, in data set [1], the pKa was determined as 7.6. In addition, the IC50 in data set [2] is 15 µM; in data set [3], above 50 µM.
With `C#CCOc1noc2c1CNCC2.Cl`, the pKa in data set [1] came out at 7.6. Also, the IC50 in data set [2] was 5.8 µM.
In data set [4], `CCOc1noc2c1CNCC2.Cl` had a pKa of 7.6. For the same compound, the IC50 in data set [2] was found to be 6 µM.
Regarding `CCOc1noc2c1CN(C)CC2.Cl`, the pKa in data set [1] was 6.6. The IC50 in data set [2] is 2.4 µM.
In data set [1], `CCN1CCc2onc(OC)c2C1.Cl` had a pKa of 7. Further, the 50% inhibitory concentration (IC50) in data set [2] turned out to be 15 µM.
Compound `COc1noc2c1CN(Cc1ccccc1)CC2.Cl` returned a pKa in data set [1] of 6.1. Moreover, the IC50 in data set [2] and in data set [3] was above 50 µM each time.
Consider `C=C(Br)COc1noc2c1CNCC2.Cl`, for which the pKa in data set [1] came out at 7.6. Besides, the results for the IC50 in data set [2] and in data set [3] were 13 µM and 22 µM, respectively.
`COc1noc2c1CNCC2.Cl`: the pKa in data set [4] stood at 7.5. The concentration for half-maximal inhibition (IC50) in data set [2] worked out at 45 µM.
The compound `CC(C)COc1noc2c1CNCC2.Cl` registered a pKa in data set [1] of 7.7. In addition, the results for the IC50 in data set [2] and in data set [3] were above 50 µM and 49 µM, respectively.
On the same counts, the results for `CC(C)Oc1noc2c1CNCC2.Cl` are 7.5, 3.5 µM and 11 µM.
